Calls of active or inactive are those of the source.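 How the source made its calls, unless noted: active means Her2 level under about 52% in both replicate screens, with viability over 70% of control (limit read from the data); inconclusive means Her2 under the limit in one screen only, or viability under 70%; inactive means Her2 level above the set limit.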
What was measured:
[1] = reducers of endogenous Her2 protein level, primary screen, SKBR3 breast tumor cells, AlphaScreen, ATP viability (AID 461); conditions: 18-24 h, measured here: SKBR3 viability, ATP luminescence, at 10 µM;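 on Her2 level: lower value means less Her2 protein in the cells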;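 on viability: percent of carrier control wells set as 100% viability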
[2] = molecular target: Receptor tyrosine-protein kinase erbB-2 (Homo sapiens) (UniProt P04626); test: as above; conditions: 18-24 h, at 10 µM, stronger effect = lower value
[3] = SK-BR-3 cell growth inhibitors, pilot screen, 24 h, human (AID 572;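 active means viability at or below 10% of carrier control in both of two separate runs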;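 further: compound exposure lasted between 18 and 24 h rather than exactly 24 h; 100% = carrier-treated control wells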); conditions: SK-BR-3 viability, CellTiter-Glo luminescence, at 10 µM, stronger effect = lower value
[4] = HUVEC growth inhibition – cell-based, human, primary screen (AID 575;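 active means viability at or below 30% in both replicate assays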;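 further: 100% = median of untreated cell wells with 0.1% DMSO on each plate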); conditions: HUVEC proliferation, CellTiter-Glo luminescence, 72 h; at 10 µM; stronger effect = lower value
In short: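 Test system: primary human umbilical vein endothelial cells. Quantity: 1250 cells/well. Compound: single 10 µM dose, 0.1% DMSO, from 5x medium stock. Timing: 72 h treatment at 37 °C. Detection: ATP-based CellTiter-Glo luminescent read. Benchmarks: vehicle and MePR control wells. Format: 384-well plates coated with collagen.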

[5] = growth inhibitors of H69AR lung tumor, primary screen, human, duplicate replicates (AID 580;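 active means viability at or under a set limit in both replicates, limit being median viability minus 3 SD, cut at about 48% in these data, passing the limit was not always enough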;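 further: 100% = mean luminescence of untreated wells and 0% = no signal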); conditions: H69AR lung tumor cells viability, ATP luminescence, 72 h; at 10 µM; stronger effect = lower value
[6] = reversal of MRP1-mediated doxorubicin resistance, pilot screen, H69AR cells, doxorubicin co-treatment (AID 601;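 active means viability loss from added drug above about 55%, and viability with drug at most 40%, in both replicates, limit read from the data, passing the limit was not always enough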); conditions: CellTiter-Glo, 72 h, at 10 µM; for differential viability (reversal): stronger effect = higher value
[7] = 384-well plate pilot, post-Golgi transport modulator project, inhibition of yeast transport mutant growth (AID 636; in the data active means inhibition above about 31%); conditions: absorbance 615 nm, about 18 h, stronger effect = higher value
[8] = growth suppression of yeast trafficking mutant, preliminary HTS, modulators of trafficking downstream of Golgi apparatus project, 1536-format plate, OD 615 nm (AID 637; in the data active means inhibition above about 30%); conditions: yeast transport mutant growth, absorbance 615 nm, 18 h; stronger effect = higher value
[9] = H69AR cells + 2 uM doxorubicin, measured here: viability with 2 uM doxorubicin, stronger effect = lower value
[10] = H69AR cells, compound alone cytotoxicity

Sequence of Receptor tyrosine-protein kinase erbB-2 (Homo sapiens) (P04626 whole entry, looked up): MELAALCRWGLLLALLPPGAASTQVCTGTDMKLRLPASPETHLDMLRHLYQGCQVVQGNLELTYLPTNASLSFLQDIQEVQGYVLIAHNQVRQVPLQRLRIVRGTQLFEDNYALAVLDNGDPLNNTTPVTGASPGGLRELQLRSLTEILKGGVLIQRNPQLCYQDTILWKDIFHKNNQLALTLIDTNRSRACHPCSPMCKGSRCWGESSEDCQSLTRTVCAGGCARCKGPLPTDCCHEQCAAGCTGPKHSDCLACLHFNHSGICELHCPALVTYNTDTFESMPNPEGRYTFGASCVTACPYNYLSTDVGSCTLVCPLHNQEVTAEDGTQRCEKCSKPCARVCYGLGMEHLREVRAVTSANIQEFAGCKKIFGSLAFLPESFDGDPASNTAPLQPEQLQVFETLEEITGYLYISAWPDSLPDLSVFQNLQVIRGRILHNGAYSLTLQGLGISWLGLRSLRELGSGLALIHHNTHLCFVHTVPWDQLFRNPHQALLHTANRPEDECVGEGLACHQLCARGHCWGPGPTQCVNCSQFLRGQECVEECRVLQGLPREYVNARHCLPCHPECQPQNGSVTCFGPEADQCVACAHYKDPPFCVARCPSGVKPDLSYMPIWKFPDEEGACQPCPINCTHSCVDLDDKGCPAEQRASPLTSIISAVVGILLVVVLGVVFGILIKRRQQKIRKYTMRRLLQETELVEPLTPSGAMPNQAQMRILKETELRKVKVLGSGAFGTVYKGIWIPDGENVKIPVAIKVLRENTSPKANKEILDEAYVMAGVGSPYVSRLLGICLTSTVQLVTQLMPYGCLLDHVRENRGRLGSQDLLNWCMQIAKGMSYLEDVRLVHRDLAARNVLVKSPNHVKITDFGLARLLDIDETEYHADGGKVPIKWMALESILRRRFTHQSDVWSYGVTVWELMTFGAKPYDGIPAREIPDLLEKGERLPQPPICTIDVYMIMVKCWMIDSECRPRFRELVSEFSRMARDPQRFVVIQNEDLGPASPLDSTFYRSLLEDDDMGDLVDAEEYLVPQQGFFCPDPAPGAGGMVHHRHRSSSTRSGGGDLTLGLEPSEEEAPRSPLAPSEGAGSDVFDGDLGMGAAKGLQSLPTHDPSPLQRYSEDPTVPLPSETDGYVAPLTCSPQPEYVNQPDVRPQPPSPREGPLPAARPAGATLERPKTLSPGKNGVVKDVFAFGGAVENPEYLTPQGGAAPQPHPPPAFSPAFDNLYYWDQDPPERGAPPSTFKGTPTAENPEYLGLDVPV

SMILES | viability [1] [%] | Her2 level [2] | viability [3] | viability [4] | viability [5] | differential viability (reversal) ([6]; H69AR cells + 2 uM doxorubicin) | viability [6, 9] [%] | viability [6, 10] [%] | inhibition [7] | inhibition [8]
COc1ccc(-n2nc(C(=O)Nc3ccc4c(c3)OCO4)c3c4ccccc4n(C)c3c2=O)cc1 | 99 | 88.5% (inactive) | 99% (inactive) | 98% (inactive) | 92.6% (inactive) | -10.9% (inactive) | 104 | 92.6 | -3.03% (inactive) | -1.45% (inactive)
CC(C)(C)C(=O)Cn1c(=N)n(Cc2ccccc2)c2ccccc21 | 84.5 | 81.5% (inactive) | 84.5% (inactive) | 53.3% (inactive) | 76.2% (inactive) | -0.985% (inactive) | 77.1 | 76.2 | -3.2% (inactive) | -2.3% (inactive)
NC1=NC(c2ccc(Cl)cc2)n2c(nc3ccccc32)N1 (stereo not given) | 96 | 86% (inactive) | 96% (inactive) | 84.9% (inactive) | 78.4% (inactive) | -10.8% (inactive) | 89.3 | 78.4 | -5.13% (inactive) | -0.73% (inactive)
CCCNS(=O)(=O)c1ccc(OCC(=O)NCc2ccco2)cc1 | 93.5 | 120% (inactive) | 93.5% (inactive) | 91.3% (inactive) | 83.7% (inactive) | -3.46% (inactive) | 87.2 | 83.7 | 1.6% (inactive) | -3.65% (inactive)
COCCn1c(=NC(=O)CSC(C)=O)sc2cc(F)ccc21 | 85 | 82.5% (inactive) | 85% (inactive) | 75.4% (inactive) | 58.2% (inactive) | 0.03% (inactive) | 58.2 | 58.2 | -3.16% (inactive) | -2.86% (inactive)
COc1ccc(NC(=O)C(C)NS(=O)(=O)c2ccccc2)cc1Cl (stereo not given) | 92 | 99% (inactive) | 92% (inactive) | 98.4% (inactive) | 97.7% (inactive) | 6.73% (inactive) | 91 | 97.7 | -3.87% (inactive) | -6.19% (inactive)
COc1cc(OC)cc(C(=O)N2CCN(C(=O)c3ccc(OC)c(OC)c3)CC2)c1 | 100 | 104% (inactive) | 100% (inactive) | 86.1% (inactive) | 92.4% (inactive) | -11.1% (inactive) | 103 | 92.4 | -1.84% (inactive) | -6.45% (inactive)
O=C(CSc1nnc2ccccn12)NCCN1C(=O)CSC1=O | 134 | 85.5% (inactive) | 134% (inactive) | 92.5% (inactive) | 105% (inactive) | 11.8% (inactive) | 93.6 | 105 | -3.64% (inactive) | -0.32% (inactive)
CCC1(C)Cc2c(C#N)c(N)n(N)c(=S)c2CO1 (stereo not given) | 102 | 97.5% (inactive) | 102% (inactive) | 85.1% (inactive) | 81.7% (inactive) | -7.55% (inactive) | 89.3 | 81.7 | 0.91% (inactive) | -2.13% (inactive)
CCOC(=O)c1[nH]c(C)c(C(=O)N2CCN(C(=O)c3ccco3)CC2)c1C | 88.5 | 95.5% (inactive) | 88.5% (inactive) | 98.4% (inactive) | 97.8% (inactive) | 2.2% (inactive) | 95.6 | 97.8 | -11.6% (inactive) | -0.48% (inactive)
Cn1c(-c2ccccc2)cc(=O)c2ccccc21 | 98.5 | 109% (inactive) | 98.5% (inactive) | 102% (inactive) | 96.6% (inactive) | -6.83% (inactive) | 103 | 96.6 | -1.43% (inactive) | -2.13% (inactive)
COc1ccc(C2N(C(=O)c3ccccc3)CCN2C(=O)c2ccccc2)cc1 | 114 | 103% (inactive) | 114% (inactive) | 113% (inactive) | 103% (inactive) | 2.48% (inactive) | 100 | 103 | -1.04% (inactive) | 5.41% (inactive)
O=C(CSc1nnc2sc3ccccc3n12)c1ccco1 | 95 | 85.5% (inactive) | 95% (inactive) | 118% (inactive) | 102% (inactive) | 16.9% (inactive) | 85.3 | 102 | -4.46% (inactive) | -6% (inactive)
Cc1nn(-c2ccccc2)c2c1C(c1c(C)[nH]c(C#N)c1C)C(C#N)=C(N)O2 (stereo not given) | 88 | 86.5% (inactive) | 88% (inactive) | 85.5% (inactive) | 92.7% (inactive) | -13.2% (inactive) | 106 | 92.7 | -4.13% (inactive) | -5.25% (inactive)

Source: PubChem BioAssay
